Screening data deposited in PubChem BioAssay by several laboratories.
SENP8 block-1 – blocks the human protease SENP8 | Q96LD8 | purified SENP8, Z-RLRGG-aminoluciferin cleavage, luminescence | inhibition, % at 10 µM | 330,000 tested, 1.2% active; in the data active = inhibition above about 50%
SENP1 inh – blocks the human SENP1 SUMO protease catalytic domain; recombinant SENP1 catalytic domain, CyPet-SUMO1-YPet FRET cleavage; 360,000 tested, 0.21% active; inhibition, % at 10 µM; Q9P0U3;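 active = inhibition at least 30% at 10 µM, raw YFP signal under a set limit, fluorescence ratio 0.5 to 1.5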;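 note: 0% = enzyme with DMSO and 100% = no enzyme wells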
Target sequence (Q9P0U3 419-644 limits assumed): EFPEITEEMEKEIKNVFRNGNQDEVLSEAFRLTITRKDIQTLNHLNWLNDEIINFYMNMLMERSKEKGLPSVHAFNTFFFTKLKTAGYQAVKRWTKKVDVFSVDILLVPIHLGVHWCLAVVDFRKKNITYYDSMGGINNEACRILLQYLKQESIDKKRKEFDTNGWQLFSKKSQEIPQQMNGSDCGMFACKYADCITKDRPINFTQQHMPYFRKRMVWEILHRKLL
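Assay system – human recombinant His6-tagged SENP1 catalytic domain enzyme · Input – SENP1 enzyme, 20 pM final · Buffer or medium – Tris pH 8 buffer plus EDTA, NaCl, BME, BSA, NP40, catalase · Schedule – 50 min reaction at room temperature · Technique – FRET read of cyan and yellow fluorescence · Control set – no-enzyme wells low, DMSO-plus-enzyme wells high control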
SENP8 block-2 – SENP8 (human) protease inhibition. recombinant SENP8, Nedd8 substrate fluorescence. inhibition, % at 20 µM. 360,000 tested, 0.64% active; in the data active = inhibition mostly above about 40%, no sharp cut-off; inactive = mostly below about 27%
SENP7 inh – blocks the human protease SENP7; Q9BQF6; recombinant SENP7, Z-RLRGG-aminoluciferin luminescence, 40 min; inhibition, % at 5 µM; 330,000 tested, 1.5% active;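 active = inhibition above about 50% at the single test dose, limit read from the data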;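 note: plate controls were DMSO with enzyme for no effect and no enzyme buffer wells for full effect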
Platelet DG rel – modulates dense granule release in human platelets; 300,000 tested, 0.22% active; human platelet-rich plasma, SFLLRN dense granule ATP release, luminescence; AID 1663; inhibition, %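 (compounds screened at 7.5 µM in platelet-rich plasma)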;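 active = mean replicate score, as percent of positive control, at or above 50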
SENP6 block – blocks the human protease SENP6. Q9GZR1. inhibition, % at 10 µM. 330,000 tested, 1.8% active. Recombinant SENP6 catalytic domain, aminoluciferin luminescence;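 active = inhibition above about 50% at the single tested dose, limit read from the data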;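 note: plate controls were DMSO wells with enzyme for no effect and DMSO wells lacking enzyme for full effect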
SENP8 confirm – confirmation of human SENP8 protease inhibitors. shares compounds with SENP7 inh. Recombinant SENP8, Z-RLRGG-aminoluciferin luminescence, 60 min. inhibition, % at 12.5 µM. 6,200 tested, 40% active;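 active = mean inhibition across replicates above about 50%, limit read from the data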
SENP6 confirm – confirmation of human SENP6 protease inhibitors | recombinant SENP6, Z-RLRGG-aminoluciferin luminescence | 6,200 tested, 58% active | inhibition, % at 12.5 µM | shares compounds with SENP7 inh
SENP7 conf – human SENP7 inhibition, confirmed | shares compounds with SENP7 inh | recombinant SENP7, Z-RLRGG-aminoluciferin luminescence, 40 min | inhibition, % at 12.5 µM | 6,200 tested, 69% active
Casp3 SENP sel – selectivity test for SENP inhibitors: human caspase-3 inhibition. shares compounds with SENP7 inh. purified caspase-3, Z-DEVD-aminoluciferin luminescence, 60 min. inhibition, % at 12.5 µM. 6,200 tested, 60% active. AID 488918;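 active = mean inhibition above about 50%, limit read from the data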;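 note: plate controls were enzyme with DMSO for no effect and wells without caspase-3 for full effect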
Target sequence (P42574 28-227 limits assumed): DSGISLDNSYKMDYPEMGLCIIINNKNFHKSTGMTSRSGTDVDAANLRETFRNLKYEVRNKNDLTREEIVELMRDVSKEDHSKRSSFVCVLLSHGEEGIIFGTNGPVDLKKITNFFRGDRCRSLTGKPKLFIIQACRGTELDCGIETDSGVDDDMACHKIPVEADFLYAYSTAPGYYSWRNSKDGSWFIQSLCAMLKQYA
Luc interf – counter-screen for SENP inhibitors: luminescence interference | Pre-incubated SENP8/Z-RLRGG-aminoluciferin, luciferase luminescence interference | 6,200 tested, 39% active | shares compounds with SENP7 inh | inhibition, % at 12.5 µM;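 active = mean inhibition above about 50% when retested at one dose, limit read from the data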;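 note: plate controls were DMSO wells with completed reaction for no effect and substrate without enzyme for full effect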
* hit, by the source's call; x = no result shown. Hits are enriched below; roughly 2.6% of the tested compounds scored in any of these assays.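 Rule for the calls, unless noted: active = mean inhibition above about 50% in the one-dose retest (limit read from the data); inactive = the rest.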

SMILES | SENP8 block-1 | SENP1 inh | SENP8 block-2 | SENP7 inh | Platelet DG rel | SENP6 block | SENP8 confirm | SENP6 confirm | SENP7 conf | Casp3 SENP sel | Luc interf
Nc1nn(-c2cccc(F)n2)cc1-c1ccc(Cl)cc1 | 52.4* | 0.9 | -2.9 | 88.1* | 10.0 | 62.4* | 15.6 | 21.4 | 48.4 | 32.2 | 8.0
Cc1cc2sc(NC(=O)c3ccco3)nc2cc1Cl | 9.1 | -2.1 | -123.3 | 70.8* | 8.1 | 27.8 | 9.9 | 9.6 | 5.5 | 29.0 | 7.1
O=C(COc1ccccc1)Nc1nccs1 | 61.3* | 0.2 | -3.5 | 6.0 | 14.2 | 75.4* | -2.7 | 61.4* | 89.9* | 90.2* | 73.6*
Clc1ccc(-c2c[nH]c3ccccc23)nn1 | -5.0 | -2.5 | -23.6 | -3.7 | -2.7 | -8.1 | x | x | x | x | x
Cc1ccc(-c2cc(-c3cccc(F)c3)n[nH]2)c(O)c1 | 40.5 | 2.9 | 26.4 | 43.5 | 8.2 | 77.8* | 74.6* | 72.4* | 87.2* | 13.2 | 18.6
CN(CC(=O)Nc1ccc(N2CCOCC2)cc1)C(=O)C12CC3CC(CC(C3)C1)C2 | -7.4 | -0.9 | 15.7 | -5.0 | -6.2 | -17.7 | x | x | x | x | x
COc1ccc2nc(NC(=O)Nc3cccc4ccccc34)sc2c1 | -10.4 | -3.0 | -151.2 | -5.3 | -9.0 | 0.3 | x | x | x | x | x
Cc1cc(C(=O)Nc2nc3c(s2)CCCC3)no1 | 18.6 | 2.5 | 9.8 | 56.3* | -10.6 | 62.9* | 45.5 | 41.8 | 79.6* | 75.3* | 54.5*
Cc1ncc(CO)c(/C=N/NC(=S)Nc2ccc(F)cc2)c1O | -0.8 | -28.3 | -324.1 | 4.2 | -0.4 | -2.1 | x | x | x | x | x
COc1ccc(Nc2ccc3c(c2)=NC2(CCCCC2)[N+]=3[O-])cc1 | 36.0 | 15.2 | 81.0* | 37.6 | 4.6 | 82.3* | 38.2 | 64.2* | 31.2 | 7.4 | 2.3
O=C(NCC1CCCO1)c1cccc(S(=O)(=O)Nc2cccc(C(F)(F)F)c2)c1 (centres undefined) | -8.4 | 1.3 | 18.6 | 0.7 | x | -1.5 | x | x | x | x | x
COc1ccc(/C=N/Nc2ncccc2[N+](=O)[O-])c(OC)c1 | 96.6* | 4.4 | 30.5 | 99.3* | 78.8* | 99.5* | 99.1* | 100.3* | 103.5* | 98.9* | 18.9
O=C(O)C1CCN(c2c([N+](=O)[O-])cc(C(F)(F)F)cc2[N+](=O)[O-])CC1 | -2.1 | 0.7 | 9.7 | 3.7 | 1.0 | 3.6 | x | x | x | x | x
O=C(Nc1scc(-c2cccs2)c1C(=O)O)c1cccs1 | 75.7* | -1.3 | -126.8 | -8.0 | 7.3 | 87.0* | -20.4 | 79.6* | 94.6* | 79.6* | 84.9*
CCOc1ccc(-c2ccc(SC)nn2)cc1 | 93.0* | 0.2 | 5.3 | 97.3* | 94.8* | 98.1* | 92.6* | 98.0* | 101.5* | 97.6* | 36.3
CCCN1CCN(C(=O)c2cc3c(s2)-c2ccccc2OC3)CC1 | 65.1* | -11.2 | -424.1 | 55.8* | 18.2 | 70.9* | 80.0* | 79.7* | 91.8* | 84.1* | 79.0*
O=C(Nc1cc(C(F)(F)F)ccc1-n1cncn1)C1CC1 | -0.2 | -1.5 | 12.7 | 6.5 | 9.3 | -3.2 | x | x | x | x | x
Cn1ccsc1=NC(=O)c1ccc(OC(F)(F)F)cc1 | 51.2* | 2.1 | -64.6 | 60.9* | 11.3 | 63.2* | 55.8* | 58.5* | 88.2* | 62.0* | 66.0*
O=c1c(-c2ccc(Cl)cc2)c[nH]n1-c1ccccc1 | 42.3 | 0.9 | -5.9 | 5.6 | 8.2 | 54.4* | 22.3 | 38.2 | 48.3 | 65.8* | 7.0
O=C(N/N=C/c1cc([N+](=O)[O-])ccc1O)c1ccc2c(c1)OCCO2 | 84.8* | -14.4 | -4.5 | 88.9* | -24.1 | 93.0* | 14.5 | 18.1 | 16.4 | 23.3 | -1.2
